Results from different studies.
Compare with care: the assays were run in different laboratories.
CDK4: Cyclin-dependent kinase 4 (CDK4, Homo sapiens, UniProt P11802)
Maoa: Amine oxidase [flavin-containing] A (Maoa, Rattus norvegicus, UniProt P21396)
REN: Renin (REN, Homo sapiens, UniProt P00797)

Compound | target | test | conditions | inhibition [%]
C#Cc1n[nH]c2c(-c3cn(C(C)c4ccccn4)c(=O)[nH]c3=O)cc(F)cc12 (stereo not shown) | Tyrosine-protein kinase Fer (FER, Homo sapiens, UniProt P16591) | enzyme activity, inhibitor | 1 µM | 6.8
CCOC(=O)[C@H]1Cc2c(cc([N+](=O)[O-])cc2[N+](=O)[O-])[C@@H](O)[C@@]12C(=O)Nc1ccc(C)cc12 | CDK4 | cell-free assay, inhibitor, TR-FRET | 1 µM | 67.8
Clc1ccc2c(C3CCN(CCc4c[nH]c5ccccc45)CC3)c[nH]c2c1 | Maoa | ligand displacement, radioligand | 10 µM | 15
CC(C)C[C@H](NC(=O)[C@H](Cc1ccccc1)NC(=O)c1cnccn1)B(O)O | GZMA (Homo sapiens, UniProt P12544) | enzyme activity, inhibitor | 33 µM | 72.4
CCOC(=O)[C@H]1Cc2c(cc([N+](=O)[O-])cc2[N+](=O)[O-])[C@H](O)[C@]12C(=O)Nc1ccc(Cl)cc12 | CDK4 | cell-free assay, inhibitor, TR-FRET | 1 µM | 45.2
Cn1cc(-c2cc(F)cc(N3CCn4c(cc5c4CCCC5)C3=O)c2CO)cc(Nc2ccc(N3CCN(C4COC4)CC3)cn2)c1=O | Serine/threonine-protein kinase MRCK beta (CDC42BPB, Homo sapiens, UniProt Q9Y5S2) | enzyme activity, inhibitor | 0.1 µM | 2
CCOC(=O)[C@H]1Cc2c(cc([N+](=O)[O-])cc2[N+](=O)[O-])[C@@H](O)[C@@]12C(=O)Nc1cc(Br)ccc12 | CDK4 | cell-free assay, inhibitor, TR-FRET | 1 µM | 59
N=C(N)c1ccc2cc(OC(=O)c3ccc(N=C(N)N)cc3)ccc2c1 | REN | enzyme activity, inhibitor | 10 µM | 45
CCOC(=O)[C@H]1Cc2c(cc([N+](=O)[O-])cc2[N+](=O)[O-])[C@@H](O)[C@@]12C(=O)Nc1cc(Cl)ccc12 | CDK4 | cell-free assay, inhibitor, TR-FRET | 1 µM | 61.2
COCCCOc1cc(C[C@@H](C[C@H](N)[C@@H](O)C[C@H](C(=O)NCC(C)(C)C(N)=O)C(C)C)C(C)C)ccc1OC | REN | enzyme activity, inhibitor | 1 nM | 11
c1ccc(C(NCCNC(c2ccccc2)c2ccccc2)c2ccccc2)cc1 | REN | enzyme activity, inhibitor | 10 µM | 30
Cc1ncc(C)n2nc(/C=C/c3nc(N4CCCC4)cc(N4CCOCC4)n3)nc12 | Maoa | ligand displacement | 10 µM | 2
COc1cc(Nc2ncc(F)c(Nc3ccc4c(n3)NC(=O)C(C)(C)O4)n2)cc(OC)c1OC | Serine/threonine-protein kinase DCLK1 (DCLK1, Homo sapiens, UniProt O15075) | binding | 10 µM | 59
